GalR3 antagonist: GalR3 antagonists in HEK293 cells, primary screen, cell-based, fluorescence readout; Galanin receptor type 3 (Homo sapiens), O60755; actives 0.44% (n = 360,000); inhibition, % at 3 µM; HEK293 GalR3-CNG cAMP membrane potential fluorescence; galR3 body fused to GalR1 C-terminus;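 active = inhibition above the screen-wide average plus 3 SD, cut at about 13% in these data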;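 note: forskolin and galanin both at EC90 stimulate the cells; cAMP rise reported by CNG channel membrane potential dye signal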
Target sequence (O60755 1-299 limits assumed): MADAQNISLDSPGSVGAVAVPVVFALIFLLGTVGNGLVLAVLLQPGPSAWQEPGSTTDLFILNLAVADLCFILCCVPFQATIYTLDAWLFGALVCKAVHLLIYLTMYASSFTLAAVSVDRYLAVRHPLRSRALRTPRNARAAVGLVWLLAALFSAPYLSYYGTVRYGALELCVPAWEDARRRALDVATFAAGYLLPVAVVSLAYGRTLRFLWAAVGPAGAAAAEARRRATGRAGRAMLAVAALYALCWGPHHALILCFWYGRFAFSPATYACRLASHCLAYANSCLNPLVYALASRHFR
MC4R barr agon: MC4R agonists recruiting beta-arrestin, primary screen, cell-based, luminescence, agonist arm of biased-ligand search; U2OS MC4R beta-arrestin complementation; percent of melanotan II response, DMSO zero; activation, % at 8.9 µM; actives 0.98% (n = 360,000); AID 540308, 2011;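 active = activation above a per-plate cutoff, the mean activation of sample wells on that plate plus 3 SD, cut at about 8% in these data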
MC4R antag cAMP: MC4R antagonists of cAMP signaling, primary screen, cell-based, TR-FRET, antagonist arm of biased-ligand search; Melanocortin receptor 4 (Homo sapiens), P32245; MC4R-expressing cells, MTII-stimulated cAMP, LANCE TR-FRET; inhibition, % at 6.5 µM; actives 0.48% (n = 360,000); AID 540295, 2011;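 active = inhibition above its plate's cutoff, the mean of tested wells on that plate plus 3 SD, cut at about 29% in these data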
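Test system: U2OS cells stably expressing human melanocortin 4 receptor (MC4R); also added: Melanotan II challenge; compound: 6.5 µM single dose; timing: 30-min compound preincubation, 1-h Melanotan II challenge, 1-h detection, room temperature; signal: Eu-cAMP/anti-cAMP TR-FRET, emission 671 nm; repeats: one well per compound, no replicates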
TAG inh: inhibitors of triacylglycerol accumulation, primary screen, cell-based, uHTS, fluorescence, H9c2 | H9c2 cells, Nile Red lipid (TAG) fluorescence; cells loaded with 200 µM oleic acid | actives 0.66% (n = 230,000) | inhibition, % at 12.5 µM;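 active = pattern-corrected inhibition of lipid staining of at least 50% with the nuclear-stain viability signal not falling by more than 50%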
Efflux pump mplx: inhibitors of Candida efflux pumps in yeast, primary screen, S. cerevisiae, Nile Red, multiplex; S. cerevisiae Candida pump triplex; inhibition, % at 10 µM; actives 0.44% (n = 330,000); AID 485275, 2010;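 active = plate passing quality check with inhibition over a set limit, or well fluorescence over plate mean plus 4 SD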;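 note: Nile Red retained in pooled yeast measured as flow cytometry median fluorescence; higher means more Nile Red kept so more efflux inhibition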
Calb FLC: C. albicans growth inhibition with fluconazole, primary screen, CaCi-2 strain, Alamar Blue fluorescence. C. albicans CaCi-2 + fluconazole, 48 h. growth inhibition, % (no concentration beside the values). actives 0.57% (n = 300,000). AID 1979, 2009;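 active = growth inhibition above about 58% in most replicates, limit read from the data, passing the limit was not always enough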;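 note: all wells also contain fluconazole at 8 µg/ml as a sub-toxic cotreatment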
H9c2 TAG conf: triacylglycerol accumulation inhibitors, retest, confirmation, cell-based, single concentration, Nile Red fluorescence, H9c2; actives 71% (n = 990); AID 651629, 2012; shares compounds with TAG inh; H9c2 lipid accumulation; cells loaded with 200 µM oleic acid; inhibition, % at 12.5 µM;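 active = mean inhibition across replicates of 40% or more; inactive = mean inhibition below 40%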
Hits are given with their value; n = inactive; x = not tested or not shown. Compounds with a hit are over-represented: about 2.9% of the library has one in this group of screens.

SMILES	GalR3 antagonist	MC4R barr agon	MC4R antag cAMP	TAG inh	Efflux pump mplx	Calb FLC	H9c2 TAG conf
CCc1noc2cc(-c3ccccc3)n(C)c(=O)c12	n	x	x	x	x	x	x
CCOc1ccc2nc(NC(=O)C3CCCN(S(=O)(=O)c4c(C)noc4C)C3)sc2c1 (stereo not given)	n	n	n	56.8	n	x	74.8
CCc1cc2c3c(c1)C1(C(=O)N3C(C)(C)C=C2C)C(C#N)=C(N)Oc2[nH]c(=O)[nH]c(=O)c21 (stereo not given)	n	n	n	51	n	n	49
Cc1cccc(C)c1NC(=O)C(c1ccccc1F)n1c(=O)c(-c2cc3ccccc3[nH]2)nc2ccccc21 (stereo not given)	n	x	x	x	x	x	x
Cc1cc(C)c(NC(=O)CSc2nc3ccc(NC(=O)CSc4nnnn4Cc4ccccc4)cc3s2)c(C)c1	n	n	n	55.9	n	n	41.6
CC(C)[Si]1(C(C)C)OCC2OC(n3cnc4c(N)ncnc43)C(N)C2O[Si](C(C)C)(C(C)C)O1 (stereo not given)	n	n	n	n	x	x	x
CC(/C=N/NC(=O)c1n[nH]c2c1CCC2)=C\c1ccccc1	n	n	n	72	n	n	n
C[C@H](NC(=O)c1nc[nH]c1C(=O)N(C)CCO)c1ccccc1	n	x	x	x	x	x	x
Cc1cc(NC(=O)c2c(F)cccc2F)n(-c2nc3ccccc3[nH]2)n1	n	n	n	x	n	n	x
CC(=O)c1cc2c(cc1C)CCCC2(C)C	n	n	n	n	x	x	x
O=C(NNc1ccc(F)cc1)c1c(F)cccc1Cl	n	n	n	n	n	n	x
CCc1nnc(NS(=O)(=O)c2ccc(NC(=O)c3ccc([N+](=O)[O-])s3)cc2)s1	n	n	n	67	x	x	n
COc1ccc(CNC(=O)c2ccc(N3CCC4(CC3)CC(c3ccc(Cl)cc3)=NO4)c(NC(=O)Cc3ccc(F)cc3)c2)cc1	n	n	n	60	n	x	44
COc1ccc(NC(=S)N(CCCN2CCCC2)Cc2cccn2Cc2ccc(Cl)cc2)cc1Cl	n	n	n	71.0	n	n	56.4
CC(=O)N1CCN(c2ccc(N3CCN(Cc4ccccc4)[C@H](C)C3)c(C)c2)[C@@H](C)C1	n	x	x	x	x	x	x
C#CCN1CC(COCCCC)Oc2cccc(Oc3ccc(C(C)(C)C)c(C)c3)c2S1(=O)=O (stereo not given)	n	x	x	x	x	x	x
Cc1onc(-c2ccccc2)c1C(=O)OCC(=O)c1ccc(F)cc1	n	n	n	n	x	x	x
COC(=O)[C@]12C[C@H](CC(=O)N3CCN(C(=O)c4ccco4)CC3)C(=O)N(Cc3ccc4c(c3)OCO4)C1=C[C@H](C(C)(C)C)O[C@@H]2C	n	x	x	x	x	x	x
COc1cccc(Sc2cc(N3CCOCC3)nc(-c3ccccc3)n2)c1	n	n	n	n	n	n	x
CC(C)(C)OC(=O)N1CCN(c2ccc(NC(=O)Cn3nnc(-c4ccccc4)n3)cc2)CC1	n	n	n	62	n	n	n
Cc1ccc(NC(=S)N(CCCN2CCCC2)Cc2cccn2Cc2ccc(Cl)cc2)cc1Cl	n	n	n	78.2	n	n	93.4
Cc1nn2c(N3CCCC3)cc(C(C)C)nc2c1-c1ccccc1	n	n	n	72.2	n	n	59.0
O=C(/C=C/c1cccs1)N1CCC2(CC1)Oc1ccc(F)cc1C(=O)C21CC(c2ccc(Cl)cc2)=NO1 (stereo not given)	n	n	n	n	n	n	x
Nc1c(C(=O)Nc2ccccc2)c2nc3ccccc3nc2n1-c1ccc(O)cc1	n	n	n	64	n	n	65
